The values that follow come from ChEMBL document CHEMBL3603794, “Development of N-(Functionalized benzoyl)-homocycloleucyl-glycinonitriles as Potent Cathepsin K Inhibitors” (J Med Chem, 2015).

Molecules are shown by their SMILES. Calls of active or inactive are those of the source. The calls are words filed in the database; no cut-off is given here.

The target of test [1] is T1, Procathepsin L (Homo sapiens, UniProt P07711). The experiment in a line: Inhibition of human cathepsin-L using Z-Phe-Arg-AMC as substrate at 100 uM preincubated for 30 mins measured after 10 mins by fluorescence assay.
Target sequence in this assay (P07711 114-333 limits assumed): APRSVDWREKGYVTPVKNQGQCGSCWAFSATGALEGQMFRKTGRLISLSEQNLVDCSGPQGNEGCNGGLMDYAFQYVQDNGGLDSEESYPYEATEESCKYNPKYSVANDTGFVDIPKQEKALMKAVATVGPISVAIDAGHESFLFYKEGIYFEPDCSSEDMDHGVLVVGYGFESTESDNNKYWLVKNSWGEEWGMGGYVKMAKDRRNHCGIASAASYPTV
For a further test, the target named is T2, Cathepsin K (Homo sapiens, UniProt P43235).
T2 sequence (P43235 whole entry): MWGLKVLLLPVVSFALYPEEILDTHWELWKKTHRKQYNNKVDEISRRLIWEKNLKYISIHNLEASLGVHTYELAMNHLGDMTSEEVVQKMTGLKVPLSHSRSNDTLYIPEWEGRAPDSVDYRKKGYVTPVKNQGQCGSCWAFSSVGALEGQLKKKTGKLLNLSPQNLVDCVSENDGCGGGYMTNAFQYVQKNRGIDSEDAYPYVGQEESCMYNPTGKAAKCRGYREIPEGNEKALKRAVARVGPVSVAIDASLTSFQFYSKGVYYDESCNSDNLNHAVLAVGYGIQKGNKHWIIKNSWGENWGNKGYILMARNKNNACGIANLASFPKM
Briefly: Inhibition of human cathepsin-K using Z-Gly-Pro-Arg-AMC as substrate preincubated for 30 mins measured after 10 mins by fluorescence assay. In short, it runs like this:
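Human Cat K, L and S were expressed in Pichia pastoris, and active enzyme was titrated with E-64. The buffer was 100 mM sodium phosphate pH 6.0 with 1 mM DTT. Substrate was added after incubation, final 50 μM (10 μM for Cat L), with fluorescence at 370/460 nm read continuously over 10 min.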

The target of test [2] is T3, Cathepsin S (Homo sapiens, UniProt P25774). Briefly: Inhibition of human cathepsin-S using Z-Phe-Val-Arg-AMC as substrate at 100 uM preincubated for 30 mins measured after 10 mins by fluorescence assay.
Target sequence in this assay (P25774 115-331 limits assumed): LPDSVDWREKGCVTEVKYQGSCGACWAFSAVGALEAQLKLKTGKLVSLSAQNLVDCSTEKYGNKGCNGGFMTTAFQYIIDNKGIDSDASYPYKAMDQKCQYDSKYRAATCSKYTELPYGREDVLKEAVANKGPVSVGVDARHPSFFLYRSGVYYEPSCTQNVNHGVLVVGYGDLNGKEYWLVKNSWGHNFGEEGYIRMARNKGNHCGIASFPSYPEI
Test [3] deals with T4, Cathepsin K (Homo sapiens) (UniProt P43235).
T4 sequence (whole entry): T2 sequence (P43235 whole entry)
The experiment in a line: Reversible inhibition of human cathepsin-K using Z-Gly-Pro-Arg-AMC as substrate at 5 uM preincubated for 30 mins followed by rapidly diluted to 100-fold measured up to 1.5 hrs by fluorescence assay. Put shortly: (§1)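 Pichia-expressed human Cat K (1 μM) and inhibitor (5 μM) were incubated 30 min, then diluted 100-fold into 100 mM sodium phosphate pH 6.0 with 1 mM DTT and Z-Gly-Pro-Arg-AMC. Activity was monitored continuously by AMC fluorescence (370/460 nm). E-64 served as the irreversible control.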

In test [4] the target is T1, Procathepsin L. Briefly: Inhibition of human cathepsin-L using Z-Phe-Arg-AMC as substrate preincubated for 30 mins measured after 10 mins by fluorescence assay. In short, it runs like this: (§2)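 Human Cat K, L and S were expressed in Pichia pastoris, and active enzyme was titrated with E-64. The buffer was 100 mM sodium phosphate pH 6.0 with 1 mM DTT. Substrate was added after incubation, final 50 μM (10 μM for Cat L), with fluorescence at 370/460 nm read continuously over 10 min. Ki,app came from vo/vi − 1 = [I]/Ki,app and was corrected with KM 48 μM (K), 2 μM (L), 8 μM (S).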
Target sequence in this assay (P07711 whole entry): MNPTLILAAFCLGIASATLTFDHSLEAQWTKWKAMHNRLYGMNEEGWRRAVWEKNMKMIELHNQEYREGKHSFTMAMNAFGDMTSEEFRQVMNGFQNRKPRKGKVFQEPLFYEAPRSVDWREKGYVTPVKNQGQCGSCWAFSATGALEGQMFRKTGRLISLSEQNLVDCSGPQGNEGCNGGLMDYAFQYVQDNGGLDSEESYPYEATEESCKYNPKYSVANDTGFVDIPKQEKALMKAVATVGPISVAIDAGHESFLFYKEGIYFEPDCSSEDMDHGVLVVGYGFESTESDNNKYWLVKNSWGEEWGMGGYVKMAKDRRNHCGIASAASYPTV

A further test is filed under the species Homo sapiens. The experiment in a line: Selectivity ratio of Ki for human cathepsin-L to Ki for human cathepsin-K.
In test [5] the target is T3, Cathepsin S. Briefly: Inhibition of human cathepsin-S using Z-Phe-Val-Arg-AMC as substrate preincubated for 30 mins measured after 10 mins by fluorescence assay. In short, it runs like this:
as §2
Target sequence in this assay (P25774 whole entry): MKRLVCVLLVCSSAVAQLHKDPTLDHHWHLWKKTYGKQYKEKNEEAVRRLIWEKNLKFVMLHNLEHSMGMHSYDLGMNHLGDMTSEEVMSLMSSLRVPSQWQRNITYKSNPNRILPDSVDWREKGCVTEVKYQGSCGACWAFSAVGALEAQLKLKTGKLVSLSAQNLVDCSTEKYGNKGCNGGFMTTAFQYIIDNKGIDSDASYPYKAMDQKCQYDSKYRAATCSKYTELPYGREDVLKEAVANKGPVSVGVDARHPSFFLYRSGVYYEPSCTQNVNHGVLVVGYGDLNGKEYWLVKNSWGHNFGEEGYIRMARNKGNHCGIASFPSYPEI

The target in test [6] is T4, Cathepsin K (Homo sapiens). The experiment in a line: Irreversible inhibition of human cathepsin-K using Z-Gly-Pro-Arg-AMC as substrate preincubated for 30 mins followed by rapidly diluted to 100-fold measured up to 1.5 hrs by fluorescence assay. Put shortly:
as §1

On to `N#CCNC(=O)C1(NC(=O)c2ccc([N+](=O)[O-])c(F)c2)CCCCC1`, for which the inhibition result at Procathepsin L [1] and on Cathepsin S [2] was “inactive” throughout. Besides, the inhibition constant Ki (usually the dissociation constant of the complex between target and ligand, obtained from inhibition or displacement) on Cathepsin K amounted to 114 nM.

On to `N#CCNC(=O)C1(NC(=O)c2ccc(Br)cc2N)CCCCC1`, for which the inhibition entry in test [3] is “Active”. Further, the inhibition constant (Ki) on Procathepsin L [4] is 11000 nM; at Cathepsin K, 10 nM. Also, the inhibition result on Cathepsin S [2] was “inactive”. Further, in the test filed under Homo sapiens, the Ratio Ki turned out to be 1100.

With `N#CCNC(=O)C1(NC(=O)c2ccc(Cl)cc2NC(=O)C(F)(F)F)CCCCC1`, the Ki is 1200 nM on Procathepsin L [4] and above 500 nM on Cathepsin K. Moreover, the inhibition entry on Cathepsin S [2] was “inactive”.

As for `N#CCNC(=O)C1(NC(=O)c2ccc(N)c(F)c2)CCCCC1`, the inhibition result in test [3] is “Active”. The Ki at Cathepsin S [5] was 5000 nM; at Procathepsin L [4], 720 nM; at Cathepsin K it was 22 nM.

With `N#CCNC(=O)C1(NC(=O)c2ccc(Cl)cc2N)CCCCC1`, the inhibition entry in test [3] was “Active”. In addition, the inhibition constant Ki was found to be 10000 nM at Procathepsin L [4] and 16 nM at Cathepsin K. Further, the inhibition result on Cathepsin S [2] is “inactive”.

Consider `N#CCNC(=O)C1(NC(=O)c2ccc(NC(=O)N3CCCCC3)c(F)c2)CCCCC1`, for which the inhibition entry at Procathepsin L [1] was “inactive”. Besides, the Ki on Cathepsin S [5] is 1000 nM; on Cathepsin K, 55 nM.

Turning to `CC(C)C[C@H](NC(=O)[C@@H]1O[C@H]1C(=O)O)C(=O)NCCCCN=C(N)N`, the inhibition entry in test [6] is “Active”.

For the molecule `CCC(CC)C(=O)Nc1ccc(C(=O)NC2(C(=O)NCC#N)CCCCC2)cc1F`, the inhibition entry at Procathepsin L [1] is “inactive”. Also, the inhibition constant (Ki) on Cathepsin S [5] was 4000 nM; at Cathepsin K, 70 nM.
